Measurements gathered from unrelated publications.
Lines come from different studies, so protocols differ.
Target: STE20-like serine/threonine-protein kinase (SLK, Homo sapiens, UniProt Q9H2G2)

| SMILES | observed | method | concentration | remaining binding [%] |
| --- | --- | --- | --- | --- |
| C=CC(=O)N1CCC(C(=O)NCC(=O)N2CCN(c3nc(-c4cnc(N)nc4C(F)F)nc(N4CCOCC4)n3)CC2)CC1 | binding | competition with immobilised ligand | 1 µM | 80 |
| Cc1nc(N2CC[C@@H](O)C2)ncc1-c1cc(C(F)(F)F)cc2[nH]ncc12 | binding | competition with immobilised ligand | 1 µM | 98 |
| O=C(NCCCN1CCOCC1)c1ccc(Nc2ncc(Cl)c(-c3ccc(Cl)s3)n2)cc1 | binding | competition with immobilised ligand | 1 µM | 8 |
| Cc1nc(Cc2cccc(C(F)(F)F)c2)sc1-c1ccc(C(N)=O)nc1 | cell-free assay | competition with immobilised ligand | 1 µM | 100 |
| O=C(Nc1c[nH]nc1C(=O)NC1CCNCC1)c1cc(F)cc(F)c1 | binding | competition with immobilised ligand | 1 µM | 100 |
| CN(C)c1nccc(-c2cnn3ncccc23)n1 | binding |  | 1 µM | 100 |
| COc1ncc2cc3ccccc3nc2c1C#N | cell-free assay | competition with immobilised ligand | 5 µM | 89 |
| c1ccc(N2CCN(Cc3nc4ccccc4[nH]3)CC2)nc1 | binding | competition with immobilised ligand | 1 µM | 93 |
| O=C(NCCCN1CCOCC1)c1ccc(Nc2nccc(-c3cc4ccccc4s3)n2)cc1 | binding | competition with immobilised ligand | 1 µM | 38 |
| C[C@@H](c1ccc(-n2cnc3c(N)ncnc32)cc1)N1CCc2nn(C)c(Cc3ccccc3)c2C1=O | binding | competition with immobilised ligand | 0.1 µM | 100 |
| NS(=O)(=O)c1cc(NC(=O)Cc2ccccc2)ccc1Oc1cccc(Cl)c1 | cell-free assay | competition with immobilised ligand | 1 µM | 66 |
| CN(C)c1nccc(-c2cnc3ncccn23)n1 | binding |  | 1 µM | 100 |
| O=C(O)[C@H]1[C@H](Cn2nnc3ccccc3c2=O)CC[C@@H]1C(=O)c1ccc(OCCC2CCOCC2)cc1 | cell-free assay | competition with immobilised ligand | 1 µM | 96 |
| C[C@H]1CCN(c2nccc(-c3cnn4ncccc34)n2)C1 | binding |  | 1 µM | 96 |
| CCOC(=O)c1cc2cc(-c3cc(C(=O)NCc4ccc(C(=O)O)cc4)nn3C)ccc2[nH]1 | cell-free assay | competition with immobilised ligand | 0.1 µM | 98 |
| CN(CCCC(F)(F)F)c1nccc(-c2cnn3ncccc23)n1 | binding |  | 1 µM | 85 |
| O=C(c1ccc(Nc2ncc(Cl)c(-c3cc4ccccc4s3)n2)cc1)N1CCC(N2CCCC2)CC1 | binding | competition with immobilised ligand | 1 µM | 1.7 |
| N[C@@H]1CCN(c2nccc(-c3cnn4ncccc34)n2)C1 | binding |  | 1 µM | 83 |
| c1cncc(-c2cccc(Nc3nccc(NC4CCCCC4)n3)c2)c1 | binding | competition with immobilised ligand | 10 µM | 19 |
| CC1CCCN1c1nccc(-c2cnn3ncccc23)n1 (stereo not drawn) | binding |  | 1 µM | 100 |
| CNC(=O)[C@@H]1CC[C@@H](n2c(-c3ccc4cnccc4c3)nc3ccc(C(=O)NCc4cccc(C(N)=O)c4)cc32)C1 | binding | competition with immobilised ligand | 1 µM | 95 |
